In ChEMBL document CHEMBL3351489, “Design, synthesis, and structure-activity relationships of a series of novel N-aryl-2-phenylcyclopropanecarboxamide that are potent and orally active orexin receptor antagonists” (Bioorg Med Chem, 2014):
Converted amounts (≈) assume the structure as drawn. The source made the active and inactive calls. No cut-off for these calls is given here.

Legend:
Orexin receptor type 2 = molecular target: T1, Orexin receptor type 2 (Homo sapiens, UniProt O43614); experiment: Displacement of [125I]-Orexin A from human OX2R expressed in CHO cells after 30 mins by topcount analysis; format: cell-based
T1 sequence (O43614 whole entry): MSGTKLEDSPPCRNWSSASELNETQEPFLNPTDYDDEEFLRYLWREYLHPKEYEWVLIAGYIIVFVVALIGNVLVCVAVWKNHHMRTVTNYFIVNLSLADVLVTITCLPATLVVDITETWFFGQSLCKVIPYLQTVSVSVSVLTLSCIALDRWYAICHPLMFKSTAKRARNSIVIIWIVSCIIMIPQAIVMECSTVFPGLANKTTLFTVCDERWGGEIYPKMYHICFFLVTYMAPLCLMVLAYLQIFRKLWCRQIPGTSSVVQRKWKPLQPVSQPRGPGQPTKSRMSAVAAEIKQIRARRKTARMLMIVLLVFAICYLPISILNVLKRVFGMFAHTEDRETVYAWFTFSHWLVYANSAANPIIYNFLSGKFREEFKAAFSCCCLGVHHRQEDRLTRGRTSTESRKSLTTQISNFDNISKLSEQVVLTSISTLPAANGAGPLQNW

[1] = molecular target: T2, Orexin/Hypocretin receptor type 1 (Homo sapiens, UniProt O43613); experiment: Displacement of [125I]-Orexin A from human OX1R expressed in CHO cells after 30 mins by topcount analysis; format: cell-based
T2 sequence (O43613 whole entry): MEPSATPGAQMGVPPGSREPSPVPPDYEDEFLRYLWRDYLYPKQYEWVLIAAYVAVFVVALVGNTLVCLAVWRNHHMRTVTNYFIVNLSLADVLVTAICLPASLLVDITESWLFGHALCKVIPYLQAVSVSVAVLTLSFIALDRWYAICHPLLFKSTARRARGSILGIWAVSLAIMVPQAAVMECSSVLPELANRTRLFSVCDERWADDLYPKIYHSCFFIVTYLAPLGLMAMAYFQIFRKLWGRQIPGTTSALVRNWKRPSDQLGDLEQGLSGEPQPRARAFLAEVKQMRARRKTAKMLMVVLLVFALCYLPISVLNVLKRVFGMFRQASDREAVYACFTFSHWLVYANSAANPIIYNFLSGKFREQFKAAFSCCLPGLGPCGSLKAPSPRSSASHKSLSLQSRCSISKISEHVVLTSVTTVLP
In short: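 Membranes from CHO cells expressing human OX1R, […] per well, in 25 mM HEPES pH 7.5 with MgCl2, CaCl2, 0.5% BSA, sodium azide, Tween 20; incubated with [125I]-orexin A 30 min at rt on scintillation plate, washed, counted. Nonspecific binding with excess unlabelled orexin A; % inhibition from DPM; mean of 3 wells, single measurement.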

[2] = Ratio of efflux ratio of permeability in pig LLC-MDR1 cells to efflux ratio of permeability in pig LLC-PK1 cells; format: ADME, cell-based, Sus scrofa
In short: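 LLC-PK1 and MDR1-transfected LLC-PK1 cells grown 5 days on porous inserts (5% CO2, 37 °C). Monolayers preincubated 2 h in HBSS with 10 mM HEPES; compound added apical or basal, 2 h at 37 °C. Receiver side sampled, quantified by LC/MS; Papp from permeated amount, time, initial concentration and membrane area.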

[3] = Aqueous solubility of the compound in PBS at pH 7.4 after 15 mins by HPLC method; format: physicochemical
Mus musculus [4] = experiment: Induction of sleep in C57BL/6NCrlCrlj mouse assessed as reduction in wakefulness time at 100 mg/kg up to 3 hrs by EEG/EMG analysis; format: functional, organism-based; set-up: dose 100 mg/kg
In short: (§1)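 Oral dosing immediately before lights out, vehicle 10% Cremophor EL, 5% DMSO in saline (n = 7 per group). EEG/EMG amplified, filtered (50 Hz line), sampled at 128 Hz. Recordings were scored automatically in 10-s epochs as wakefulness, non-REM or REM sleep and checked by a blinded observer. Minutes were summed over 3 h from dosing relative to vehicle, with one-way ANOVA and Dunnett test.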

Mus musculus [5] = experiment: Induction of non-REM sleep in C57BL/6NCrlCrlj mouse at 100 mg/kg up to 3 hrs by EEG/EMG analysis; format: functional, organism-based; set-up: dose 100 mg/kg; in short: as §1
[6] = Plasma concentration in C57BL/6N mouse at 100 mg/kg, po after 1 hr; format: ADME, organism-based; set-up: dose 100 mg/kg, route oral
In short: (§2)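 Male C57BL/6N mice given single oral 100 mg/kg (suspension in 0.5% methylcellulose, or saline/Cremophor EL/DMSO 85:10:5). At 1 or 3 h, CSF taken from cisterna magna under pentobarbital, then aortic blood for plasma. Samples protein-precipitated with methanol/acetonitrile plus propranolol internal standard; LC/MS/MS in positive MRM mode, 1/x²-weighted calibration; mean ± SEM.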

[7] = Plasma concentration in C57BL/6N mouse at 100 mg/kg, po after 3 hrs; format: ADME, organism-based; set-up: dose 100 mg/kg, route oral; in short: as §2
[8] = Drug uptake in CSF of C57BL/6N mouse at 100 mg/kg, po after 1 hr; format: ADME, organism-based, Cerebrospinal fluid; set-up: dose 100 mg/kg, route oral; settings: read-out: Drug uptake; in short: as §2
[9] = Drug uptake in CSF of C57BL/6N mouse at 100 mg/kg, po after 3 hrs; format: ADME, organism-based, Cerebrospinal fluid; set-up: dose 100 mg/kg, route oral; settings: read-out: Drug uptake; in short: as §2
Mus musculus [10] = experiment: Reduction in locomotor activity in ddY mouse model at 100 mg/kg, po after 1 hr; format: functional, organism-based; set-up: dose 100 mg/kg
In short: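 Male ddY mice kept on 12-h light/dark cycle; oral 10, 30 or 100 mg/kg (DMSO stock diluted twentyfold in 10% Cremophor EL/saline), n = 8 per dose, vehicle n = 16. Ambulation counted as infrared beam breaks in an open-field box over 1 h after dosing; mean ± SEM, one-way ANOVA with Dunnett versus vehicle.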

Mus musculus [11] = experiment: Induction of sleep in po dosed C57BL/6NCrlCrlj mouse assessed as reduction in wakefulness time up to 3 hrs by EEG/EMG analysis; format: functional, organism-based
In short: (§3)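 Mice with EEG/EMG recording dosed orally (30 or 100 mg/kg, vehicle 10% Cremophor EL, 5% DMSO in saline; n = 7) immediately before lights out. Signals sampled at 128 Hz, 50 Hz filtered; 10-s epochs auto-scored as wake, non-REM or REM, then checked by a blinded observer. Minutes summed hourly and over 3 h; one-way ANOVA with Dunnett versus vehicle.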

Mus musculus [12] = experiment: Induction of non-REM sleep in po dosed C57BL/6NCrlCrlj mouse up to 3 hrs by EEG/EMG analysis; format: functional, organism-based; in short: as §3
Mus musculus [13] = experiment: Induction of REM sleep in C57BL/6NCrlCrlj mouse at 30 to 100 mg/kg, po up to 3 hrs by EEG/EMG analysis; format: functional, organism-based; in short: as §3

Row | SMILES | Ki (Orexin receptor type 2) | Ki [1] | Ratio [2] | solubility at 0.25 h [3] | further results
1 | COc1ccc(OC[C@@]2(c3ccccc3)C[C@H]2C(=O)c2ccccc2)cc1OC | 8650 nM | > 10000 nM |  |  | 
2 | COc1ccc(OC[C@@]2(c3ccccc3)C[C@H]2C(=O)Nc2ccccn2)cc1OC | 36 nM | 1070 nM | 0.9 | 32 µM (≈ 12.9 µg/mL) | 
3 | COc1ccc(OC[C@@]2(c3ccccc3)C[C@H]2C(=O)N2CCCc3ccccc32)cc1OC | > 10000 nM | > 10000 nM |  |  | 
4 | COc1ccc(OC[C@@]2(c3ccccc3)C[C@H]2C(=O)Nc2ncc(C)s2)cc1OC | 35 nM | 291 nM | 2.4 | < 1 µM | 
5 | COCc1ccc(OC[C@@]2(c3ccccc3)C[C@H]2C(=O)Nc2ccccn2)cc1OC | 3340 nM | 772 nM |  |  | 
6 | COCc1cc(OC[C@@]2(c3ccccc3)C[C@H]2C(=O)Nc2ccccn2)ccc1OC | 384 nM | 747 nM |  |  | 
7 | Cc1ccc(-c2nc3ccc(C)cn3c2CC(=O)N(C)C)cc1 |  |  |  |  | Activity (Mus musculus [4]): Active; Activity (Mus musculus [5]): Active
8 | COc1ccc(OC[C@@]2(c3ccccc3)C[C@H]2C(=O)N(C)c2ccccc2)cc1OC | 4680 nM | 7540 nM |  |  | 
9 | COc1ccc(OCC2(c3ccccc3)CC2C(=O)Nc2ccc(C#N)cn2)cc1OC (single isomer, unassigned; (+)) | > 2000 nM | > 2000 nM |  |  | 
10 | COc1ccc(OC[C@@]2(c3ccccc3)C[C@H]2C(=O)Nc2cccnc2)cc1OC | 51 nM | 206 nM | 3.4 |  | 
11 | COc1ccc(OC[C@@]2(c3ccccc3)C[C@H]2C(=O)NC2CCCCC2)cc1OC | 7850 nM | 2990 nM |  |  | 
12 | COc1ccc(OC[C@@]2(c3ccccc3)C[C@H]2C(=O)Nc2nc(C)cs2)cc1OC | 14 nM | 832 nM | 1.5 | 11 µM (≈ 4.67 µg/mL) | 
13 | COc1ccc(OC[C@@]2(c3ccccc3)C[C@H]2C(=O)Nc2ccncc2)cc1OC | 85 nM | 1420 nM | 4.9 |  | 
14 | COc1ccc([C@]2(COc3ccccc3)C[C@H]2C(=O)Nc2ccccn2)cc1OC | 129 nM | > 10000 nM |  |  | 
15 | O=C(Nc1ccccn1)[C@@H]1C[C@@]1(COc1ccccc1)c1ccccc1 | 967 nM | 6840 nM |  |  | 
16 | COc1ccc(OC[C@@]2(c3ccccc3)C[C@H]2C(=O)Cc2ccccc2)cc1OC | > 10000 nM | > 10000 nM |  |  | 
17 | COc1ccc(OCC2(c3ccccc3)CC2C(=O)Nc2ccc(C#N)cn2)cc1OC (single isomer, unassigned; (-)) [listing 1 of 2 here] | 5 nM | 106 nM | 1.1 | 15 µM (≈ 6.44 µg/mL) | concentration at 1 h [6]: 9900 nM; concentration at 3 h [7]: 3740 nM; concentration at 1 h [8]: 245 nM; concentration at 3 h [9]: 94 nM
18 | COc1ccc(OC[C@@]2(c3ccccc3)C[C@H]2C(=O)Nc2cc(C#N)ccn2)cc1OC | 34 nM | 103 nM | 1 | 10 µM (≈ 4.29 µg/mL) | 
19 | COc1ccc(OC[C@@]2(c3ccccc3)C[C@H]2C(=O)Nc2ccccn2)cc1 | 588 nM | 5540 nM |  |  | 
20 | COc1ccc(OC[C@@]2(c3ccccc3)C[C@H]2CNc2ccccc2)cc1OC | 4230 nM | 4160 nM |  |  | 
21 | COc1cccc(OC[C@@]2(c3ccccc3)C[C@H]2C(=O)Nc2ccccn2)c1 | 1330 nM | > 10000 nM |  |  | 
22 | COc1ccc(OC[C@@]2(c3ccccc3)C[C@H]2C(=O)Nc2cc(C)on2)cc1OC | 28 nM | 505 nM |  | < 1 µM | 
23 | COc1ccc(OCC2(c3ccccc3)CC2C(=O)Nc2ccc(C#N)cn2)cc1OC (single isomer, unassigned; (-)) [listing 2 of 2 here] |  |  |  |  | Activity (Mus musculus [10]): Active; Activity (Mus musculus [11]): Dose-dependent effect; Activity (Mus musculus [12]): Dose-dependent effect; Activity (Mus musculus [13]): inactive
24 | COc1ccc(OC[C@@]2(c3ccccc3)C[C@H]2C(=O)Nc2ccccc2)cc1OC | 7.2 nM | 7.2 nM | 0.6 | 2 µM (≈ 0.807 µg/mL) | 
25 | Cc1nc(C(=O)N2CCCC[C@H]2CNC(=O)c2cccc3occc23)c(-c2ccc(F)cc2)s1 [SB-649868] | 8.5 nM |  |  |  | 
26 | COc1ccc(OC[C@@]2(c3ccccc3)C[C@H]2C(=O)Nc2ccc(C#N)cn2)cc1OC (racemic) | 14 nM | 123 nM | 1.1 | 22 µM (≈ 9.45 µg/mL) | 
